Assays:
Rattus norvegicus [1] = assay: Serum Non-HDL cholesterol levels in female obese rats one week post treatment at 30 mg/kg oral dose; pretreatment value = 31 mg/dL; format: functional
In short: (§1)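 Female obese Zucker fatty rats (10–12 weeks, 400–500 g), once-daily oral gavage in 20% EtOH/80% PEG-200 (v/v) for up to 14 days. Serum drawn after a 6 h fast, pre-dose and at days 7 and 14. Non-HDL cholesterol is serum total cholesterol times the percent area of the non-HDL peaks in a Superose 6HR gel-filtration profile with on-line cholesterol detection. n = 4 per dose.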

Rattus norvegicus [2] = assay: Percent change from pre-treatment triglycerides level at 100 mg/Kg after 1 week; format: functional
In short: (§2)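 Female obese Zucker fatty rats Crl:(Zuc)-faBR, 10–12 weeks old (400–500 g), n=3–4, fed chow. Dosed by oral gavage once daily in 20% EtOH/80% PEG-200 for up to 14 days. Serum taken after a 6 h fast before dosing, at day 7 (orbital plexus) and at day 14 (cardiac puncture). TG by enzymatic kit on analyzer. HDL-C and non-HDL-C from Superose 6 gel-filtration profile area × total cholesterol. Results given as % change from pretreatment.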

Rattus norvegicus [3] = assay: Serum Non-HDL cholesterol levels in female obese rats two weeks post treatment at 3 mg/kg oral dose; pretreatment value = 21 mg/dL; format: functional; in short: as §1
Rattus norvegicus [4] = assay: Percent change from pre-treatment HDL-Cholesterol level at 100 mg/Kg after 2 weeks; format: functional; in short: as §2
Rattus norvegicus [5] = organism: Rattus norvegicus; assay: In vitro inhibitory concentration against lipid synthesis in primary rat hepatocyte culture; format: functional
In short: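 Primary hepatocytes isolated from male Sprague-Dawley rats (Seglen method) and plated on collagen in DMEM with 20% FBS, 100 nM insulin, 25 mM glucose. Medium made serum-free after 4 h, cultured overnight to monolayers. Then 4 h incubation with 0.25 μCi [14C]-acetate/well (1 Ci/mol) and 0–300 μM compound. Lipids extracted into scintillant and counted. IC50 derived from lipid synthesis rates by nonlinear sigmoidal fit.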

Rattus norvegicus [6] = assay: Serum Triglyceride levels in female obese rats one week post treatment at 100 mg/kg oral dose; pretreatment value = 746 mg/dL; format: functional
Rattus norvegicus [7] = assay: Serum NEFA levels in female obese rats one week post treatment at 10 mg/kg oral dose; pretreatment value = 1.2 mg/dL; format: functional
Rattus norvegicus [8] = assay: Blood glucose levels in female obese rats two weeks post treatment at 30 mg/kg oral dose; pretreatment value = 109 mg/dL; format: functional
Rattus norvegicus [9] = assay: Serum HDL cholesterol levels in female obese rats one week post treatment at 10 mg/kg oral dose; pretreatment value = 56 mg/dL; format: functional
Rattus norvegicus [10] = assay: Serum NEFA levels in female obese rats two weeks post treatment at 100 mg/kg oral dose; pretreatment value = 1.1 mg/dL; format: functional
Rattus norvegicus [11] = assay: Percent change from pre-treatment triglycerides level at 100 mg/Kg after 2 weeks; format: functional; in short: as §2
Rattus norvegicus [12] = assay: Serum Non-HDL cholesterol levels in female obese rats one week post treatment at 100 mg/kg oral dose; pretreatment value = 23 mg/dL; format: functional; in short: as §1
Rattus norvegicus [13] = assay: Serum Non-HDL cholesterol levels in female obese rats two weeks post treatment at 10 mg/kg oral dose; pretreatment value = 25 mg/dL; format: functional; in short: as §1
Rattus norvegicus [14] = assay: Serum Non-HDL cholesterol levels in female obese rats one week post treatment at 10 mg/kg oral dose; pretreatment value = 25 mg/dL; format: functional; in short: as §1
Rattus norvegicus [15] = assay: Insulin levels in female obese rats one week post treatment at 30 mg/kg oral dose; pretreatment value = 9.3 ng/mL; format: functional
Rattus norvegicus [16] = assay: Percent change from pre-treatment HDL-Cholesterol level at 100 mg/Kg after 1 week; format: functional; in short: as §2
Rattus norvegicus [17] = assay: Percent change from pre-treatment Non HDL-Cholesterol level at 100 mg/Kg after 1 week; format: functional; in short: as §2
Rattus norvegicus [18] = assay: Serum HDL cholesterol levels in female obese rats one week post treatment at 3 mg/kg oral dose; pretreatment value = 59 mg/dL; format: functional
Rattus norvegicus [19] = assay: Serum Non-HDL cholesterol levels in female obese rats two weeks post treatment at 30 mg/kg oral dose; pretreatment value = 31 mg/dL; format: functional; in short: as §1
Rattus norvegicus [20] = assay: Serum NEFA levels in female obese rats one week post treatment at 100 mg/kg oral dose; pretreatment value = 1.1 mg/dL; format: functional
Rattus norvegicus [21] = assay: Insulin levels in female obese rats two weeks post treatment at 10 mg/kg oral dose; pretreatment value = 8.2 ng/mL; format: functional
Rattus norvegicus [22] = assay: Blood glucose levels in female obese rats one week post treatment at 100 mg/kg oral dose; pretreatment value = 105 mg/dL; format: functional
Rattus norvegicus [23] = assay: Blood glucose levels in female obese rats two weeks post treatment at 100 mg/kg oral dose; pretreatment value = 105 mg/dL; format: functional
Rattus norvegicus [24] = assay: Serum Non-HDL cholesterol levels in female obese rats two weeks post treatment at 100 mg/kg oral dose; pretreatment value = 23 mg/dL; format: functional; in short: as §1
Rattus norvegicus [25] = assay: Percent change from pre-treatment Non HDL-Cholesterol level at 100 mg/Kg after 2 weeks; format: functional; in short: as §2
Rattus norvegicus [26] = assay: Serum Non-HDL cholesterol levels in female obese rats two weeks post treatment at 3 mg/kg oral dose; pretreatment value = 29 mg/dL
Rattus norvegicus [27] = assay: Insulin levels in female obese rats two weeks post treatment at 30 mg/kg oral dose; pretreatment value = 9 ng/mL; format: functional
Rattus norvegicus [28] = assay: Serum NEFA levels in female obese rats one week post treatment at 30 mg/kg oral dose; pretreatment value = 1.2 mg/dL; format: functional
Rattus norvegicus [29] = assay: Serum HDL cholesterol levels in female obese rats one week post treatment at 10 mg/kg oral dose; pretreatment value = 61 mg/dL; format: functional
Rattus norvegicus [30] = assay: Serum HDL cholesterol levels in female obese rats one week post treatment at 30 mg/kg oral dose; pretreatment value = 49 mg/dL; format: functional
Rattus norvegicus [31] = assay: Serum Non-HDL cholesterol levels in female obese rats one week post treatment at 3 mg/kg oral dose; pretreatment value = 29 mg/dL; format: functional; in short: as §1
Rattus norvegicus [32] = assay: Serum Triglyceride levels in female obese rats two weeks post treatment at 3 mg/kg oral dose; pretreatment value = 1111 mg/dL; format: functional
Rattus norvegicus [33] = assay: Serum Non-HDL cholesterol levels in female obese rats two weeks post treatment at 10 mg/kg oral dose; pretreatment value = 33 mg/dL
Rattus norvegicus [34] = assay: Insulin levels in female obese rats one week post treatment at 100 mg/kg oral dose; pretreatment value = 8.6 ng/mL; format: functional
Rattus norvegicus [35] = assay: Insulin levels in female obese rats two weeks post treatment at 10 mg/kg oral dose; pretreatment value = 8.8 ng/mL; format: functional
Rattus norvegicus [36] = assay: Serum Triglyceride levels in female obese rats one week post treatment at 30 mg/kg oral dose; pretreatment value = 1004 mg/dL; format: functional
Rattus norvegicus [37] = assay: Serum Triglyceride levels in female obese rats two weeks post treatment at 30 mg/kg oral dose; pretreatment value = 1004 mg/dL; format: functional
Rattus norvegicus [38] = assay: Serum Triglyceride levels in female obese rats two weeks post treatment at 10 mg/kg oral dose; pretreatment value = 1185 mg/dL; format: functional
Rattus norvegicus [39] = assay: Insulin levels in female obese rats one week post treatment at 30 mg/kg oral dose; pretreatment value = 9 ng/mL; format: functional
Rattus norvegicus [40] = assay: Insulin levels in female obese rats two weeks post treatment at 100 mg/kg oral dose; pretreatment value = 8.6 ng/mL; format: functional

## CC(C)(CO)CCCCOCCCCC(C)(C)CO
Rattus norvegicus [1]
  Activity: 20 mg/dL
Rattus norvegicus [2]
  Change: -77%
Rattus norvegicus [3]
  Activity: 29 mg/dL
Rattus norvegicus [4]
  Change: 366%
Rattus norvegicus [5]
  IC50: 11 µM
Rattus norvegicus [6]
  Activity: 174 mg/dL
Rattus norvegicus [7]
  Activity: 1.2 mg/dL
Rattus norvegicus [8]
  Activity: 123 mg/dL
Rattus norvegicus [9]
  Activity: 100 mg/dL
Rattus norvegicus [10]
  Activity: 0.83 mg/dL
Rattus norvegicus [11]
  Change: -71%
Rattus norvegicus [12]
  Activity: 14 mg/dL
Rattus norvegicus [13]
  Activity: 43 mg/dL
Rattus norvegicus [14]
  Activity: 30 mg/dL
Rattus norvegicus [15]
  Activity: 14.2 ng/mL
Rattus norvegicus [16]
  Change: 234%
Rattus norvegicus [17]
  Change: -38%
Rattus norvegicus [18]
  Activity: 70 mg/dL
Rattus norvegicus [19]
  Activity: 33 mg/dL
Rattus norvegicus [20]
  Activity: 0.76 mg/dL
Rattus norvegicus [21]
  Activity: 9 ng/mL
Rattus norvegicus [22]
  Activity: 107 mg/dL
Rattus norvegicus [23]
  Activity: 101 mg/dL
Rattus norvegicus [24]
  Activity: 26 mg/dL
Rattus norvegicus [25]
  Change: 11%

## CC(C)(CO)CCCCCOCCCCCC(C)(C)CO
Rattus norvegicus [26]
  Activity: 29 mg/dL
Rattus norvegicus [1]
  Activity: 15 mg/dL
Rattus norvegicus [2]
  Change: -91%
Rattus norvegicus [27]
  Activity: 10.4 ng/mL
Rattus norvegicus [4]
  Change: 133%
Rattus norvegicus [5]
  IC50: 4 µM
Rattus norvegicus [28]
  Activity: 0.89 mg/dL
Rattus norvegicus [29]
  Activity: 92 mg/dL
Rattus norvegicus [11]
  Change: -82%
Rattus norvegicus [12]
  Activity: 5 mg/dL
Rattus norvegicus [30]
  Activity: 128 mg/dL
Rattus norvegicus [16]
  Change: 99%
Rattus norvegicus [31]
  Activity: 26 mg/dL
Rattus norvegicus [17]
  Change: -82%
Rattus norvegicus [32]
  Activity: 1116 mg/dL
Rattus norvegicus [33]
  Activity: 53 mg/dL
Rattus norvegicus [19]
  Activity: 32 mg/dL
Rattus norvegicus [34]
  Activity: 3.5 ng/mL
Rattus norvegicus [35]
  Activity: 8.7 ng/mL
Rattus norvegicus [36]
  Activity: 191 mg/dL
Rattus norvegicus [37]
  Activity: 424 mg/dL
Rattus norvegicus [38]
  Activity: 1420 mg/dL
Rattus norvegicus [22]
  Activity: 72 mg/dL
Rattus norvegicus [39]
  Activity: 12.4 ng/mL
Rattus norvegicus [23]
  Activity: 104 mg/dL
Rattus norvegicus [24]
  Activity: 10 mg/dL
Rattus norvegicus [40]
  Activity: 4.4 ng/mL
Rattus norvegicus [25]
  Change: -68%

— ChEMBL document CHEMBL1137218, “Long hydrocarbon chain ether diols and ether diacids that favorably alter lipid disorders in vivo” (J Med Chem, 2004)
